Consider 18 compounds from ChEMBL document CHEMBL1127332, “Pyrido[2,3-d]pyrimidine angiotensin II antagonists” (J Med Chem, 1994).

SMILES strings stand for the structures.

A short description of data set [1]: Partition coefficient (logP). It is filed as physicochemical. To be noted: octanol/water.
Data set [2] can be described thus: Partition coefficient (logD) (octanol/0.01 N K2HPO4). It counts as physicochemical. The essentials: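 Distribution coefficient measured between octanol and pH 7.4 phosphate buffer.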
The target in data set [3] is T1, Angiotensin II receptor (AT-1) type-1 (Rattus norvegicus, UniProt P29089+P25095).
T1 sequence (P29089 whole entry): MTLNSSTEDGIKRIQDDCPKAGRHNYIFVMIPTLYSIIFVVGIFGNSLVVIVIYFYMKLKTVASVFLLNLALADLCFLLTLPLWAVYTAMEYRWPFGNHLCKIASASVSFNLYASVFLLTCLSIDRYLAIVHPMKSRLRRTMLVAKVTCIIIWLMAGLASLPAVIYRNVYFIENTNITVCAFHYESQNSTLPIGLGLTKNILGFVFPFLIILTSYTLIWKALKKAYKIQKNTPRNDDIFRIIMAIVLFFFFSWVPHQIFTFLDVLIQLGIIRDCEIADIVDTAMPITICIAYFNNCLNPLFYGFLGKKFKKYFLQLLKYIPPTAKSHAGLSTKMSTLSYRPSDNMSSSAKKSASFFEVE
T1 sequence (P25095 whole entry): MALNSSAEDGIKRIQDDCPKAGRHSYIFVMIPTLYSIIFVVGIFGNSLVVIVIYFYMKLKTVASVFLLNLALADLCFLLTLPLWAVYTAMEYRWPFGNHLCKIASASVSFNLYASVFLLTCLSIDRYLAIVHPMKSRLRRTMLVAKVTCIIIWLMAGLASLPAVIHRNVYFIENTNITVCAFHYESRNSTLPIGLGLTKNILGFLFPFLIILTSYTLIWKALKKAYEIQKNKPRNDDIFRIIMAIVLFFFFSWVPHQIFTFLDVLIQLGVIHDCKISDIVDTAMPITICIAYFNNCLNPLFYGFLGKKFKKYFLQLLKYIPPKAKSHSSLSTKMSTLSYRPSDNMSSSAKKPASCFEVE
As to the kind of experiment: In vitro inhibition of specific binding of [125 I] A II to rat liver membrane. The procedure, abridged:
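Rat liver membrane preparation (AT1 sites), diluted in kit buffer. Nonspecific binding defined with 10⁻⁴ M A II, standard curve 10⁻¹⁰–10⁻⁷ M. Reaction stopped with saline and glass-fiber filtration, then gamma counting.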

Data set [4] has as its system Rattus norvegicus. As to the kind of experiment: Maximum percent change in A II supported mean arterial pressure 60 minutes following 3 mg/kg i.d. administration. It is filed as functional. To be noted: Artery, intraduodenal, in the assay text read “at the time of maximum effect following” for “60 minutes following”, read-out: Inhibition. The procedure, abridged:
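Anesthetized rats, ganglion blocked with mecamylamine 3 mg/kg iv, under A II infusion until pressure stabilized. Agent suspended in methyl cellulose and given 3 mg/kg through a duodenal cannula (1 mL/kg). MAP followed for 240 min. Fall expressed as percent of the A II-supported pressure. Maximum change and its time recorded, n = 3. Adjusted AUC between control and treated MAP/time curves.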

`Cc1nc(C(C)C)c2c(n1)N(Cc1ccc(-c3ccccc3-c3nn[nH]n3)cc1)C(=O)CC2` showed a logP in data set [1] of 4.32. Also, in data set [2], the logD was 1.41. In data set [3], this compound yielded an IC50 of 13 nM. In addition, the maximum percent change in A II-supported mean arterial pressure at 3 mg/kg in data set [4] was -44%.
On to `Cc1nc(C)c2c(n1)N(Cc1ccc(-c3ccccc3-c3nn[nH]n3)cc1)C(=O)C(C)(C)C2`, for which the logP in data set [1] came to 4.43. In data set [2], this compound yielded a logD of 1.21. This compound had an IC50 in data set [3] of 3 nM. The maximum percent change in A II-supported mean arterial pressure at 3 mg/kg in data set [4] was -66%.
Consider `CCCc1nc(C)c2c(n1)N(Cc1ccc(-c3ccccc3-c3nn[nH]n3)cc1)C(=O)CC2`, for which, in data set [3], the IC50 is recorded as 1.35 nM. The maximum percent change in A II-supported mean arterial pressure at 3 mg/kg in data set [4] was -58%.
`Cc1nc(C)c2c(n1)N(Cc1ccc(-c3ccccc3-c3nn[nH]n3)nc1)C(=O)CC2`: the IC50 in data set [3] worked out at 24.3 nM. Further, the maximum percent change in A II-supported mean arterial pressure at 3 mg/kg in data set [4] is -16%.
As to `CCc1nc(C)c2c(n1)N(Cc1ccc(-c3ccccc3-c3nn[nH]n3)cc1)C(=O)CC2`, in data set [3], the IC50 is listed as 1.3 nM. Besides, the maximum percent change in A II-supported mean arterial pressure at 3 mg/kg in data set [4] was -76%.
For the compound `CCCCc1nc(Cl)c(CO)n1Cc1ccc(-c2ccccc2-c2nnn[nH]2)cc1` [LOSARTAN], the maximum percent change in A II-supported mean arterial pressure at 3 mg/kg in data set [4] is -72%.
With `Cc1nc(C)c2c(n1)N(Cc1ccc(-c3ccccc3-c3nn[nH]n3)cc1)CCC2`, the IC50 in data set [3] is given as 170 nM. In addition, the maximum percent change in A II-supported mean arterial pressure at 3 mg/kg in data set [4] was -20%.
As for `Cc1nc(C=O)c2c(n1)N(Cc1ccc(-c3ccccc3-c3nn[nH]n3)cc1)C(=O)CC2`, the IC50 in data set [3] is 50.7 nM.
For `Cc1nc(C)c2c(n1)N(Cc1ccc(-c3ccccc3-c3nnn[nH]3)cc1)C(=O)CC2` [TASOSARTAN], the logP in data set [1] is 3.39. In data set [2], this compound showed a logD of 0.49. This compound had an IC50 in data set [3] of 5.2 nM. Also, the maximum percent change in A II-supported mean arterial pressure at 3 mg/kg in data set [4] was -97%.
As for `Cc1nc(C)c2c(n1)N(Cc1ccc(-c3ccccc3-c3nn[nH]n3)cc1)C(=O)C(C)C2` (stereo not drawn), the logP in data set [1] was determined as 3.91. Moreover, the IC50 in data set [3] came out at 3.2 nM. The maximum percent change in A II-supported mean arterial pressure at 3 mg/kg in data set [4] was -63%.
The compound `Cc1nc2c(c(C(F)(F)F)n1)CCC(=O)N2Cc1ccc(-c2ccccc2-c2nn[nH]n2)nc1` had an IC50 in data set [3] of 94.9 nM. Also, in data set [4], the maximum percent change in A II-supported mean arterial pressure at 3 mg/kg is -41%.
In the same order, the values of `Cc1nc(C)c2c(n1)N(Cc1ccc(-c3ccccc3-c3nn[nH]n3)cn1)C(=O)CC2` are 49.4 nM and -34%.
With `Cc1nc(CO)nc2c1CCC(=O)N2Cc1ccc(-c2ccccc2-c2nn[nH]n2)cc1`, the concentration for half-maximal inhibition (IC50) in data set [3] was determined as 285 nM. Besides, the maximum percent change in A II-supported mean arterial pressure at 3 mg/kg in data set [4] is -30%.
`CCc1nc(C)nc2c1CCC(=O)N2Cc1ccc(-c2ccccc2-c2nn[nH]n2)cc1` gave a logP in data set [1] of 3.92. Also, the concentration for half-maximal inhibition (IC50) in data set [3] stood at 2.3 nM. The maximum percent change in A II-supported mean arterial pressure at 3 mg/kg in data set [4] is -104%.
In data set [3], `Cc1nc(C(C)C)nc2c1CCC(=O)N2Cc1ccc(-c2ccccc2-c2nn[nH]n2)cc1` gave an IC50 of 2.2 nM. Further, the maximum percent change in A II-supported mean arterial pressure at 3 mg/kg in data set [4] was -40%.
`Cc1nc(C)c2c(n1)N(Cc1ccc(-c3ccccc3C(=O)[O-])cc1)C(=O)CC2.[K+]`: the IC50 in data set [3] came to 85 nM. The maximum percent change in A II-supported mean arterial pressure at 3 mg/kg in data set [4] was -36%.
The compound `CCCc1nc(C)nc2c1CCC(=O)N2Cc1ccc(-c2ccccc2-c2nn[nH]n2)cc1` came in with a logP in data set [1] of 4.45. Also, the IC50 in data set [3] is given as 1.8 nM. Further, the maximum percent change in A II-supported mean arterial pressure at 3 mg/kg in data set [4] was -86%.
In data set [3], `Cc1nc2c(c(C(F)(F)F)n1)CCC(=O)N2Cc1ccc(-c2ccccc2-c2nn[nH]n2)cc1` returned an IC50 of 24.6 nM. Besides, the maximum percent change in A II-supported mean arterial pressure at 3 mg/kg in data set [4] is -68%.

The term logP denotes a log measure of how a compound divides between an organic and an aqueous phase. A high value points to a more lipophilic compound. A word on the logD: it is lipophilicity at a set pH, counting ionised and neutral species. Lower therefore signals a more hydrophilic compound. Usually IC50 stands for the midpoint of a concentration-inhibition curve. Higher therefore signals a need for much substance.
